≈ marks a conversion by molar mass, not a printed value. Calls of active or inactive are those of the source. The calls are words filed in the database; no cut-off is given here.
How the values were obtained:
[1] = tested on: Mycobacterium tuberculosis; assay: Antimicrobial activity against Mycobacterium tuberculosis; type: functional, organism-based
[2] = biological target: T1, Nuclear receptor subfamily 4immunitygroup A member 1 (Homo sapiens, UniProt P22736); assay: Binding affinity to nuclear orphan receptor Nur77 by sedimentation equilibrium assay
[3] = biological target: Nuclear receptor subfamily 4 group A member 1 (Mus musculus) (UniProt P12813); assay: Agonist activity at Nur77 in wild-type mouse C57BL/6 assessed as pyruvate kinase mRNA at 50 mg/kg, ip within 30 mins by real-time PCR analysis; type: functional, organism-based; design: dose 50 mg/kg
[4] = biological target: T1, Nuclear receptor subfamily 4immunitygroup A member 1; assay: Agonist activity at nuclear orphan receptor Nur77 expressed in human BGC823 cells co-transfected with fused GAL4-Nur77 assessed as transactivation after 12 hrs by luciferase reporter gene assay; type: functional, cell-based, BGC-823
BGC-823 [5] = assay: Antitumor activity against human BGC823 cells expressing Nur77-WT xenografted in athymic nude mouse BALB/c assessed as tumor weight 13 mg/kg, ip twice a week after 4 weeks; type: functional, organism-based; design: dose 13 mg/kg
How it was run: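 BALB/c athymic nude mice (~16 g, 4 weeks old, 28 °C, sterile housing) inoculated subcutaneously with 0.05 ml BGC-823 cell suspension (wild-type, si-Nur77 or si-Ctrl sublines; 2.5×10^10 l-1), n = 6; after 1 week, Csn-B 13 mg kg-1 ip twice weekly or DMSO; tumors weighed at 4 weeks; means ± s.d., two-tailed t-test.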

[6] = biological target: T1, Nuclear receptor subfamily 4immunitygroup A member 1; assay: Agonist activity at nuclear orphan receptor Nur77 in human BGC823 cells bearing beta-galactosidase expression vector assessed as transcriptional activation of estrogen receptor reporter gene after 12 hrs by luciferase assay; type: functional, cell-based; conditions: BGC-823
[7] = biological target: T1, Nuclear receptor subfamily 4immunitygroup A member 1; assay: Induction of SRC2-enhanced Nur77 transactivational activity in human BGC823 cells after 12 hrs by luciferase/beta-galactosidase reporter assay; type: cell-based; conditions: BGC-823
How it was run: (§1)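 BGC-823 cells cotransfected with or without SRC-1, SRC-2 or SRC-3, plus NurRE-luciferase reporter and β-galactosidase, then treated for 12 h at a range of concentrations. Fold induction is each luciferase activity relative to non-SRC transfection at the same concentration.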

[8] = biological target: Nuclear receptor subfamily 4 group A member 1 (Mus musculus) (UniProt P12813); assay: Agonist activity at Nur77 in wild-type mouse assessed as transcriptional activation of luciferase reporter gene relative to control; type: functional
How it was run: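 Nur77, NurRE-luciferase reporter and β-galactosidase combined with in vivo transfection reagent and injected into tail vein of wild-type or Nr4a1-/- C57BL/6 mice (n = 5/group); 5 h later DMSO (50 μl) or Csn-B 50 mg kg-1 ip; liver lysate luciferase read 24 h post-injection; means ± s.e.m.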

[9] = biological target: Nuclear receptor subfamily 4 group A member 1 (Mus musculus) (UniProt P12813); assay: Agonist activity at Nur77 in wild-type mouse C57BL/6 assessed as fructose-1,6-bisphosphatase mRNA at 50 mg/kg, ip within 30 mins by real-time PCR analysis relative to control; type: functional, organism-based; design: dose 50 mg/kg
[10] = biological target: T1, Nuclear receptor subfamily 4immunitygroup A member 1; assay: Induction of SRC1-enhanced Nur77 transactivational activity in human BGC823 cells after 12 hrs by luciferase/beta-galactosidase reporter assay; type: cell-based; conditions: BGC-823; how it was run: as §1
BGC-823 [11] = assay: Induction of Nur77 mediated apoptosis in human BGC823 cells assessed as nuclear DNA condensation by flow cytometry assay; type: functional, cell-based
[12] = biological target: T1, Nuclear receptor subfamily 4immunitygroup A member 1; assay: Binding affinity to GST-tagged nuclear orphan receptor Nur77 at 25 degC by fluorescence quenching analysis
How it was run: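 GST-Nur77 intrinsic fluorescence (emission maximum 336 nm) monitored while increasing Csn-B amounts were added; inner-filter contribution estimated with GST alone and subtracted to give corrected quenching curves.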

[13] = biological target: T1, Nuclear receptor subfamily 4immunitygroup A member 1; assay: Agonist activity at nuclear orphan receptor Nur77 expressed in human BGC823 cells co-transfected with fused GAL4-LBD assessed as transactivation after 12 hrs by luciferase reporter gene assay; type: functional, cell-based, BGC-823
[14] = biological target: Nuclear receptor subfamily 4 group A member 1 (Mus musculus) (UniProt P12813); assay: Agonist activity at Nur77 in wild-type mouse C57BL/6 assessed as hexokinase mRNA at 50 mg/kg, ip after 300 mins by real-time PCR analysis; type: functional, organism-based; design: dose 50 mg/kg
[15] = biological target: Nuclear receptor subfamily 4 group A member 1 (Mus musculus) (UniProt P12813); assay: Agonist activity at Nur77 in Nr4a1 deficient mouse C57BL/6 assessed as glucose-6-phosphatase mRNA at 50 mg/kg, ip by real-time PCR analysis; type: functional, organism-based; design: dose 50 mg/kg
[16] = biological target: Nuclear receptor subfamily 4 group A member 1 (Mus musculus) (UniProt P12813); assay: Agonist activity at Nur77 in Nr4a1 deficient mouse C57BL/6 assessed as fructose-1,6-bisphosphatase mRNA at 50 mg/kg, ip by real-time PCR analysis; type: functional, organism-based; design: dose 50 mg/kg
BGC-823 [17] = assay: Induction of SRC2 recruitment to NurRE in human BGC823 cells after 12 hrs by luciferase/beta-galactosidase reporter assay; type: functional, cell-based; how it was run: as §1
[18] = Antiproliferative activity against human H1299 cells assessed as number of viable cells after 72 hrs by MTT assay; type: functional, NCI-H1299
BGC-823 [19] = assay: Induction of SRC3 recruitment to NurRE in human BGC823 cells after 12 hrs by luciferase/beta-galactosidase reporter assay; type: functional, cell-based; how it was run: as §1
[20] = biological target: T1, Nuclear receptor subfamily 4immunitygroup A member 1; assay: Binding affinity to nuclear orphan receptor Nur77 assessed as conformational change in receptor by CD spectroscopic
Mus musculus = organism: Mus musculus; assay: Antiproliferative activity against mouse ME-Hep4 cells assessed as number of viable cells after 72 hrs by MTT assay; type: functional, cell-based
[21] = biological target: T1, Nuclear receptor subfamily 4immunitygroup A member 1; assay: Induction of Nur77-SRC1 interaction in human 293T cells by GST-pull-down assay; type: cell-based
How it was run: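 293T cells transfected with Flag-SRC-1, -2 or -3 and treated at 10⁻⁶ M for 3 h. Lysates were incubated with GST-Nur77 or GST alone, and bound SRC was detected by pull-down against input levels.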

[22] = biological target: T1, Nuclear receptor subfamily 4immunitygroup A member 1; assay: Agonist activity at nuclear orphan receptor Nur77 expressed in human BGC823 cells co-transfected with fused GAL4-Y453A assessed as transactivation after 12 hrs by luciferase reporter gene assay; type: functional, cell-based; conditions: BGC-823
[23] = biological target: Nuclear receptor subfamily 4 group A member 1 (Mus musculus) (UniProt P12813); assay: Agonist activity at Nur77 in Nr4a1 deficient mouse transfected withGAL4-Y453A assessed as transcriptional activation of luciferase reporter gene; type: functional
How it was run: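 Nr4a1-/- mice (n = 5/group) given tail-vein GAL4-Nur77 or GAL4-Y453A with GAL4-luciferase reporter and β-galactosidase in in vivo transfection reagent; 5 h later DMSO or Csn-B 50 mg kg-1 ip; liver luciferase measured at 24 h.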

[24] = biological target: Nuclear receptor subfamily 4 group A member 1 (Mus musculus) (UniProt P12813); assay: Agonist activity at Nur77 in insulin treated mouse C57BL/6 assessed as fructose-1,6-bisphosphatase mRNA after 60 mins by real-time PCR relative to control; type: functional
[25] = biological target: T1, Nuclear receptor subfamily 4immunitygroup A member 1; assay: Binding affinity to nuclear orphan receptor Nur77-ligand binding domain at 5 Um by fluorescence quenching analysis
[26] = biological target: Nuclear receptor subfamily 4 group A member 1 (Mus musculus) (UniProt P12813); assay: Agonist activity at Nur77 in Nr4a1-/- mouse transfected withGAL4-Y453A assessed as transcriptional activation of luciferase reporter gene
[27] = biological target: T1, Nuclear receptor subfamily 4immunitygroup A member 1; assay: Binding affinity to nuclear orphan receptor Nur77-DNA binding domain at 5 uM by fluorescence quenching analysis
[28] = biological target: T1, Nuclear receptor subfamily 4immunitygroup A member 1; assay: Agonist activity at nuclear orphan receptor Nur77 in human BGC823 cells bearing beta-galactosidase expression vector assessed as transcriptional activation of retinoic acid receptor response element after 12 hrs by luciferase assay; type: functional, cell-based; conditions: BGC-823
[29] = biological target: Nuclear receptor subfamily 4 group A member 1 (Mus musculus) (UniProt P12813); assay: Agonist activity at Nur77 in wild-type mouse C57BL/6 assessed as pyruvate kinase mRNA at 50 mg/kg, ip after 300 mins by real-time PCR analysis; type: functional, organism-based; design: dose 50 mg/kg

Nuclear receptor subfamily 4 group A member 1 (Mus musculus), sequence (P12813 whole entry, the tested form may be a part): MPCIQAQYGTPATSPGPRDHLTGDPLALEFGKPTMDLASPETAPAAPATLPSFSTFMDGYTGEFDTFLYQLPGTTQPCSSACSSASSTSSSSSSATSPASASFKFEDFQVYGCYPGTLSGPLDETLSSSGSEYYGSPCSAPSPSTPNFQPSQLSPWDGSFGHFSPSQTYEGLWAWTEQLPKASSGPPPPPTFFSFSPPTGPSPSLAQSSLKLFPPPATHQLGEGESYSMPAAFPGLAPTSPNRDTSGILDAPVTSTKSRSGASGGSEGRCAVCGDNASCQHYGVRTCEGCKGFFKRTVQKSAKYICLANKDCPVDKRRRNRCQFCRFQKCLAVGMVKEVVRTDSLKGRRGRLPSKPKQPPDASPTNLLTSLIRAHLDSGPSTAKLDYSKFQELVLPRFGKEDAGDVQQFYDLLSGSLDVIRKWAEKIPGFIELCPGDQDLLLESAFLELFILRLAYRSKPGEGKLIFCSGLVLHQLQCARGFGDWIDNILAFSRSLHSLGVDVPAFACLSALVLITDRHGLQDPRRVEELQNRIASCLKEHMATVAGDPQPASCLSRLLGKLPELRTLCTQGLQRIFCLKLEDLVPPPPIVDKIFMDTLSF
T1 sequence (P22736 whole entry): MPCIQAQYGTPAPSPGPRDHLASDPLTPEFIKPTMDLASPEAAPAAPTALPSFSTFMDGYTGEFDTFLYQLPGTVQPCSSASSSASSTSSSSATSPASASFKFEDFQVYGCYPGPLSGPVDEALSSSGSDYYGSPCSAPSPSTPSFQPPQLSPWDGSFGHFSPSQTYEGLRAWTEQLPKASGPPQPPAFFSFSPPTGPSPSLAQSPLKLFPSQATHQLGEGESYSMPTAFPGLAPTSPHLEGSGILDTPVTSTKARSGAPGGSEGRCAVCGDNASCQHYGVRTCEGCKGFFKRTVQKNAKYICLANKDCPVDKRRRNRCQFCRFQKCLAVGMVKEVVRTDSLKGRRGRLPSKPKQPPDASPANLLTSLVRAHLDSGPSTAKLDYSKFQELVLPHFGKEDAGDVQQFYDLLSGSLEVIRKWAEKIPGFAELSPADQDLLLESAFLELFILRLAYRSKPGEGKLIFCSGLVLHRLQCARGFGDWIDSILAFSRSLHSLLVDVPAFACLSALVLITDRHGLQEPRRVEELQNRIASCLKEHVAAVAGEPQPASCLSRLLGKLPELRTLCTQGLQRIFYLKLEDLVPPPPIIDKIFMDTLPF

With `CCCCCCCC(=O)c1c(O)cc(O)cc1CC(=O)OCC` [CYTOSPORONE B] the IC50 [1] was 250 µg/mL (≈ 775 µM), the Activity [2] was “Active” and the Activity [3] was “inactive”. For the same compound, the EC50 [4] was 0.278 nM, the Activity (BGC-823 [5]) was “Active” and the Activity [6] was “inactive”. For the same compound, the Activity [7] was “Dose-dependent effect”, the fold change (FC) [8] was 5 and the fold change (FC) [9] was 3. For the same compound, the Activity [10] was “Dose-dependent effect”, the Activity (BGC-823 [11]) was “Active” and the Activity [12] was “Active”. The EC50 [13] was 0.115 nM, the Activity [14] was “inactive” and the Activity [15] was “inactive”. For the same compound, the Activity [16] was “inactive”, the Activity (BGC-823 [17]) was “Active” and the “inhibition (INH)” value [18] was “>=40%”. For the same compound, the Activity (BGC-823 [19]) was “inactive”, the Activity [20] was “Active” and the inhibition (Mus musculus) was “Active”. For the same compound, the Activity [21] was “Active”, the Activity [22] was “inactive” and the Activity [23] was “inactive”. For the same compound, the fold change (FC) [24] was 3.05, the Activity [25] was “Active” and the Activity [26] was “Active”. For the same compound, the Activity [27] was “inactive”, the Activity [28] was “inactive” and the Activity [29] was “inactive”.
